Results from paper PMC5851871 (Bioorganic & medicinal chemistry letters, 2018).

Key:
[1] = biological target: thrombin cleavage of human fibrinogen (Homo sapiens, UniProt P00734); assay: PAGE densitometry of thrombin cleavage of fibrinogen; type: biochemical; conditions: for Maximal inhibition of fibrinogen cleavage (ΔY against fibrinogen): saturating inhibitor, 4.7 μM fibrinogen, 6 nM thrombin, pH 7.4, 25 °C
Summary of the method: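 Thrombin (6 nM) cleaved human fibrinogen (4.7 μM) with test compound at 0 to 150 μM. Fibrinogen cleavage was monitored by polyacrylamide gel electrophoresis.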

[2] = tested on: recombinant thrombin mutants (exosite 2 Ala replacements); assay: Inhibition of recombinant exosite 2 alanine mutant versus wild-type thrombins; type: biochemical; conditions: 11 single Ala mutants of exosite 2, Spectrozyme TH, pH 7.4, 25 °C
thrombin [3] = biological target: T1, thrombin (Homo sapiens, UniProt P00734); assay: Michaelis-Menten kinetics of Spectrozyme TH hydrolysis; type: biochemical; conditions: Michaelis-Menten kinetic studies
Summary of the method: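 Thrombin hydrolysis of Spectrozyme TH, a chromogenic substrate, was read spectrophotometrically at pH 7.4 and 25 °C. The substrate was varied at several test compound levels up to 40 μM. VMAX and KM were taken from Michaelis-Menten analysis to assign the inhibition mechanism.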

thrombin [4] = biological target: T1, thrombin; assay: Thrombin inhibition, chromogenic substrate hydrolysis assay; type: biochemical; conditions: 20 mM Tris-HCl pH 7.4, 25 mM CaCl2, 100 mM NaCl, 0.1% PEG 8000, 25 °C, ± 1 S.E.
thrombin [5] = biological target: T1, thrombin; conditions: inhibition of human thrombin by peptides; cited from earlier work

Maximal inhibition of fibrinogen cleavage (ΔY against fibrinogen) [1] | Fibrinogen cleavage continuing at saturating inhibitor ([1]; saturating levels of inhibitor) | Mechanism of inhibition (thrombin [3]) | ΔY (efficacy of inhibition) (thrombin [4]) | Molecule | IC50 of mutant versus wild-type thrombin [2] | IC50 (thrombin [5]) [µM]
about 70±8% | approximately 30% | noncompetitive inhibitor | – | CCOC(=O)c1c(C)oc2cc(OCCc3ccccc3)c(OCc3oc4cc(OC)c(OS(=O)(=O)[O-])cc4c3C(=O)OCC)cc12.[Na+] [2c] | virtually no difference in IC50 between wild-type and mutant thrombin except for Arg233Ala and Lys235Ala proteins | –
– | – | – | ~ 90% | CCOC(=O)c1c(C)oc2cc(OCC3CCCCC3)c(OCc3oc4cc(OCC5CCCCC5)c(OS(=O)(=O)[O-])cc4c3C(=O)OCC)cc12.[Na+] [2h] | – | –
greater than 90% | – | mixed inhibition | – | CCOC(=O)c1c(C)oc2cc(OCc3ccccc3)c(OCc3oc4cc(OCC5CCCCC5)c(OS(=O)(=O)[O-])cc4c3C(=O)OCC)cc12.[Na+] [2i] | potency changed significantly for several mutants including Arg165Ala, Lys169Ala, Arg175Ala, Arg233Ala and Lys236Ala | –
– | – | – | – | Fibrinogen peptide (410 – 427): allosteric peptide inhibitor of thrombin, literature value from ref 18 | – | 130
